According to ChEMBL document CHEMBL5653631, “A Potent and Selective ULK1 Inhibitor Suppresses Autophagy and Sensitizes Cancer Cells to Nutrient Stress” (iScience, 2018):
Blank lines part the entries; values can stand above or below the molecule they belong to.

What was measured:
[1] = biological target: RAC-gamma serine/threonine-protein kinase (Homo sapiens) (UniProt Q9Y243); experiment: Inhibition of human recombinant AKT3 at 500 nM related to control ULK1
[2] = biological target: Serine/threonine-protein kinase PLK3 (Homo sapiens) (UniProt Q9H4B4); experiment: Inhibition of human recombinant PLK3 at 40 nM in presence of ATP by radiometric assay relative to control
[3] = biological target: Serine/threonine-protein kinase 26 (Homo sapiens) (UniProt Q9P289); experiment: Inhibition of human recombinant MST4 at 40 nM in presence of ATP by radiometric assay relative to control
[4] = biological target: Protein kinase C gamma type (Homo sapiens) (UniProt P05129); experiment: Inhibition of human recombinant PKCg at 40 nM in presence of ATP by radiometric assay relative to control
[5] = biological target: T1, Mitogen-activated protein kinase kinase kinase 3 (Homo sapiens) (UniProt Q99759); experiment: Inhibition of human recombinant MAP3K3 at 40 nM related to control ULK1
T1 sequence (whole entry): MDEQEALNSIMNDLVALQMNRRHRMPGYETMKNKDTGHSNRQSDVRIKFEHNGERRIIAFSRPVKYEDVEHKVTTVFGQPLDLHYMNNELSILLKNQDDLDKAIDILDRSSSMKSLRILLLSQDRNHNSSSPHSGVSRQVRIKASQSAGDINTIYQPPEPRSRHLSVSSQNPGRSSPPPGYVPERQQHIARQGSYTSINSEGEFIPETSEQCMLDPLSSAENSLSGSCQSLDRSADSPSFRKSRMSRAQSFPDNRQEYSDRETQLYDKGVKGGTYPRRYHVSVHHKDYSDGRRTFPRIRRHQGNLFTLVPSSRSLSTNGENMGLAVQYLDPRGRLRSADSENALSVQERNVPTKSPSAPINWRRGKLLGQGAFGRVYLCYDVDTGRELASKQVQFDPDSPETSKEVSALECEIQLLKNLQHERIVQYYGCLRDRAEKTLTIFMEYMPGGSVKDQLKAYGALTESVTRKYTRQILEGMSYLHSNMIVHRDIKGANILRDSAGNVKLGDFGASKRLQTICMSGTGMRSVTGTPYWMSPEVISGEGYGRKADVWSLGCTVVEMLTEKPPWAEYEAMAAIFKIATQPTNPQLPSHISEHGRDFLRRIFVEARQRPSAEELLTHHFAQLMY

[6] = biological target: Tau-tubulin kinase 1 (Homo sapiens) (UniProt Q5TCY1); experiment: Inhibition of human recombinant TTBK1 at 40 nM in presence of ATP by radiometric assay relative to control
[7] = biological target: Epidermal growth factor receptor (Homo sapiens) (UniProt P00533); experiment: Inhibition of human recombinant EGFR at 40 nM related to control ULK1
[8] = biological target: Cyclin-dependent kinase 9 (Homo sapiens) (UniProt P50750); experiment: Inhibition of human recombinant CDK9 at 15 nM in presence of ATP by radiometric assay relative to control
[9] = biological target: T2, Discoidin domain-containing receptor 2 (Homo sapiens) (UniProt Q16832); experiment: Inhibition of human recombinant DDR2 at 15 nM related to control ULK1
T2 sequence (whole entry): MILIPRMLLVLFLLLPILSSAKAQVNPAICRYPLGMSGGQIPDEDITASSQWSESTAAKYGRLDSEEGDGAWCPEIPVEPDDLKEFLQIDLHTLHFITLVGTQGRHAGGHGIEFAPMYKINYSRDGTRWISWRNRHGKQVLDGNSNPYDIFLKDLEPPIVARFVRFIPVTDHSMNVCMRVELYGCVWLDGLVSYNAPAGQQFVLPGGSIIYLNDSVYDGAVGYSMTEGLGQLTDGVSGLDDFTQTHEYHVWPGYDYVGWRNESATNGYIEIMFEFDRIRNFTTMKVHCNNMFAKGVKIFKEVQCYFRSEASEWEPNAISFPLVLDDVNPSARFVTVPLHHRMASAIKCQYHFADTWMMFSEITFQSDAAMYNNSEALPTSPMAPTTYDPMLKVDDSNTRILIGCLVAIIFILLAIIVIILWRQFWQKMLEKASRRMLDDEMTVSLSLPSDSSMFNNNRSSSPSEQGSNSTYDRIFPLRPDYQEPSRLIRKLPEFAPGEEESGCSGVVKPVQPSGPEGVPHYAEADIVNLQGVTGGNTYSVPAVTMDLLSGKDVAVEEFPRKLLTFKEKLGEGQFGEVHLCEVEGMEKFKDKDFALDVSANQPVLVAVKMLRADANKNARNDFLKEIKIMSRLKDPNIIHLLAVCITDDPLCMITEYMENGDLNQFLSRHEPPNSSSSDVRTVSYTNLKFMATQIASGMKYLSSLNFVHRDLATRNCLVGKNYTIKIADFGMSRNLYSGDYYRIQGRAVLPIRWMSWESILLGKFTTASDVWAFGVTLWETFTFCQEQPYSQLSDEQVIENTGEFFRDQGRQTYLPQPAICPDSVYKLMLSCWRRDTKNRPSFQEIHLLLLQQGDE

[10] = biological target: Tyrosine-protein kinase receptor UFO (Homo sapiens) (UniProt P30530); experiment: Inhibition of human recombinant AXL at 15 nM in presence of ATP by radiometric assay relative to control
Outline: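 Panel of 327 recombinant human kinases, each assayed in vitro by radiometric activity assay in duplicate at a single inhibitor concentration per compound, chosen with reference to its ULK1 inhibition. Activity remaining was expressed as percent of vehicle control, and percent inhibition was calculated as 100 minus percent activity remaining.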

[11] = biological target: T3, Tribbles homolog 2 (Homo sapiens) (UniProt Q92519); experiment: Inhibition of human recombinant Trb2 at 15 nM related to control ULK1
T3 sequence (whole entry): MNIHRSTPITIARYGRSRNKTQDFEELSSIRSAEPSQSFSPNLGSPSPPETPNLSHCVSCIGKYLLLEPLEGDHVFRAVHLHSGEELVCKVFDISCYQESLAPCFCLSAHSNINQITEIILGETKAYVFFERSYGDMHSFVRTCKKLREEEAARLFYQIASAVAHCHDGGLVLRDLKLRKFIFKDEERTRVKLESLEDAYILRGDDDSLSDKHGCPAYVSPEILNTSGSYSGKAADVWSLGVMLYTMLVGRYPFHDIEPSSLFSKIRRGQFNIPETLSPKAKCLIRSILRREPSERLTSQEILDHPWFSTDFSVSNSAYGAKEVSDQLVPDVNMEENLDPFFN

[12] = biological target: Tau-tubulin kinase 2 (Homo sapiens) (UniProt Q6IQ55); experiment: Inhibition of human recombinant TTBK2 at 15 nM related to control ULK1
[13] = biological target: TRAF2 and NCK-interacting protein kinase (Homo sapiens) (UniProt Q9UKE5); experiment: Inhibition of human recombinant TNIK at 15 nM in presence of ATP by radiometric assay relative to control
[14] = biological target: Tyrosine-protein kinase CSK (Homo sapiens) (UniProt P41240); experiment: Inhibition of human recombinant CSK at 15 nM related to control ULK1
Chain of Tyrosine-protein kinase CSK (Homo sapiens) (P41240 2-450 limits assumed): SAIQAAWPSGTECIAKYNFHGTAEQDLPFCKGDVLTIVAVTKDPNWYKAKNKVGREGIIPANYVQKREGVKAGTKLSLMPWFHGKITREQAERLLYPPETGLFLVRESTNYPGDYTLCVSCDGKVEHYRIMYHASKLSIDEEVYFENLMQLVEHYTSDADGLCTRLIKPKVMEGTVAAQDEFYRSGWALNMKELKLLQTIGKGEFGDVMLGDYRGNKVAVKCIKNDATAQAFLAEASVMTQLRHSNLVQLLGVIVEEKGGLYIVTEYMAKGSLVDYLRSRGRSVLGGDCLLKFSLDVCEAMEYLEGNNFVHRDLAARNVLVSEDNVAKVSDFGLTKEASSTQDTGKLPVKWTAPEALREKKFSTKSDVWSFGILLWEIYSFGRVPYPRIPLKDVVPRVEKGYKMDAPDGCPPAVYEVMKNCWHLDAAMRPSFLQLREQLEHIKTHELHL

Chain of Tyrosine-protein kinase receptor UFO (Homo sapiens) (P30530 whole entry): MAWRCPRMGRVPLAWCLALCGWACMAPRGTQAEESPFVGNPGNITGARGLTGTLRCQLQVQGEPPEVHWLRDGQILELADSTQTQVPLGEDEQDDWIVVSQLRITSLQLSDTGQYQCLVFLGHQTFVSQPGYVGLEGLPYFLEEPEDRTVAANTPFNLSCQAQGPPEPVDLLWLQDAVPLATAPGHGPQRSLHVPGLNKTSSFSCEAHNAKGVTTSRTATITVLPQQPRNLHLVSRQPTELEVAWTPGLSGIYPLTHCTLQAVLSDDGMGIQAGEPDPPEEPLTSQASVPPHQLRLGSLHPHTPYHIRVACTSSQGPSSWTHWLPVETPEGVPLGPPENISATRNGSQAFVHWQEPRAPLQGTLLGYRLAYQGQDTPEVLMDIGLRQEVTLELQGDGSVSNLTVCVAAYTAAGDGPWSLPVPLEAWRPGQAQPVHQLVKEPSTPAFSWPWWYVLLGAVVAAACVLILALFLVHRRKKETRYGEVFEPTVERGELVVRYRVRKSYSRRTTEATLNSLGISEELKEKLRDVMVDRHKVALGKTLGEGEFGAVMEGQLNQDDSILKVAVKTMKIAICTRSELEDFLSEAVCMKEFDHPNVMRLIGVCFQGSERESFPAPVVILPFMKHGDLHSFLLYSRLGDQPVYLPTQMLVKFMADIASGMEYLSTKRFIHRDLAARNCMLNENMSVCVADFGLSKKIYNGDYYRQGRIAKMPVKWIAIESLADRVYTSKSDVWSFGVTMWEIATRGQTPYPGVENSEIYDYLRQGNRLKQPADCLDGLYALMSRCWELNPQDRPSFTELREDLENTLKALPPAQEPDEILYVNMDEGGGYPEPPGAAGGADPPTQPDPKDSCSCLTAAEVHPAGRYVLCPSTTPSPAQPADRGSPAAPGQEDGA
Chain of Serine/threonine-protein kinase 26 (Homo sapiens) (Q9P289 2-416 limits assumed): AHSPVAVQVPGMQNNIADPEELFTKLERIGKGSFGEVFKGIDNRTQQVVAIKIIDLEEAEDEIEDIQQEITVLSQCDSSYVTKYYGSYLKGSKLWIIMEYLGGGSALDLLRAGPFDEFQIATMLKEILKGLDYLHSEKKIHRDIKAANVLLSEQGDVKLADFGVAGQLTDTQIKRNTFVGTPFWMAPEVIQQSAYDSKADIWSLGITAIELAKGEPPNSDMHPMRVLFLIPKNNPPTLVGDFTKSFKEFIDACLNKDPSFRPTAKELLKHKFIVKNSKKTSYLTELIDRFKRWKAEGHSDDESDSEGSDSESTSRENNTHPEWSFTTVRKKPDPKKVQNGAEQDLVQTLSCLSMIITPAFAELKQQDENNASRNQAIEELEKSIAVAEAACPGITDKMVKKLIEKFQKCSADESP
Chain of TRAF2 and NCK-interacting protein kinase (Homo sapiens) (Q9UKE5 whole entry, looked up): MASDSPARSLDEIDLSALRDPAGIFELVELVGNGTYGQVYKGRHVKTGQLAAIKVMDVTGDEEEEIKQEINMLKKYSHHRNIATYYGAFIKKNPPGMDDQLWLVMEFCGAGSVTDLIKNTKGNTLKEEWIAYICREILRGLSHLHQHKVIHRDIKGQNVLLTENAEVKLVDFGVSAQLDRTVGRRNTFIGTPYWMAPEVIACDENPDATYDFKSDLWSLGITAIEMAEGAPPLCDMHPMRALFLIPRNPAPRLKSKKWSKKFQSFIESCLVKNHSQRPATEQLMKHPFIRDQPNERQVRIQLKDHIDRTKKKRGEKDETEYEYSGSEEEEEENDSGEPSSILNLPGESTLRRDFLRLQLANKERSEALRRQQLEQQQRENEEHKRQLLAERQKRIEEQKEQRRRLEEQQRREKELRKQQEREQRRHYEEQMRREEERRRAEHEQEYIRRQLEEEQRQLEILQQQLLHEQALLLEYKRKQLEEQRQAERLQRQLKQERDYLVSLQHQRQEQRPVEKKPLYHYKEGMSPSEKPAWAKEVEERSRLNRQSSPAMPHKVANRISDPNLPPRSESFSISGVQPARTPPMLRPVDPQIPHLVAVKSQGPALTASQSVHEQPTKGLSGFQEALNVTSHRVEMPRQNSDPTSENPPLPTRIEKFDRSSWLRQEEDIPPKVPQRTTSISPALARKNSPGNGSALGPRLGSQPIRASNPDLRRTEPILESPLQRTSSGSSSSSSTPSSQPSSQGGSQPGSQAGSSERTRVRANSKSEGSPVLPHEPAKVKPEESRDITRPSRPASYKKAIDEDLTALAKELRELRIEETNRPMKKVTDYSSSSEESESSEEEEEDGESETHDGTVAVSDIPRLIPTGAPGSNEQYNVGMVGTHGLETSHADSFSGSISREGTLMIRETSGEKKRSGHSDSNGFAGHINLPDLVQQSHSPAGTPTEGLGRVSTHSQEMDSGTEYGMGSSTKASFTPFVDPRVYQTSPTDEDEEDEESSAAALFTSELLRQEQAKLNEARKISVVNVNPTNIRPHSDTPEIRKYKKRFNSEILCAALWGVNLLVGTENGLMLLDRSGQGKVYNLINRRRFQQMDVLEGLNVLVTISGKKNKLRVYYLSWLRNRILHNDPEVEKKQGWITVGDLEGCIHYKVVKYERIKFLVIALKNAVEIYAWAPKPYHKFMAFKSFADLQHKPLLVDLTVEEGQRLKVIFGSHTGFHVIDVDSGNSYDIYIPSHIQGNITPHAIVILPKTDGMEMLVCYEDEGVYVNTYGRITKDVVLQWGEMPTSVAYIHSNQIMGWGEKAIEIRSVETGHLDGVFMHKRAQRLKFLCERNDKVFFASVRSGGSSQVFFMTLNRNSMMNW
Chain of Epidermal growth factor receptor (Homo sapiens) (P00533 whole entry): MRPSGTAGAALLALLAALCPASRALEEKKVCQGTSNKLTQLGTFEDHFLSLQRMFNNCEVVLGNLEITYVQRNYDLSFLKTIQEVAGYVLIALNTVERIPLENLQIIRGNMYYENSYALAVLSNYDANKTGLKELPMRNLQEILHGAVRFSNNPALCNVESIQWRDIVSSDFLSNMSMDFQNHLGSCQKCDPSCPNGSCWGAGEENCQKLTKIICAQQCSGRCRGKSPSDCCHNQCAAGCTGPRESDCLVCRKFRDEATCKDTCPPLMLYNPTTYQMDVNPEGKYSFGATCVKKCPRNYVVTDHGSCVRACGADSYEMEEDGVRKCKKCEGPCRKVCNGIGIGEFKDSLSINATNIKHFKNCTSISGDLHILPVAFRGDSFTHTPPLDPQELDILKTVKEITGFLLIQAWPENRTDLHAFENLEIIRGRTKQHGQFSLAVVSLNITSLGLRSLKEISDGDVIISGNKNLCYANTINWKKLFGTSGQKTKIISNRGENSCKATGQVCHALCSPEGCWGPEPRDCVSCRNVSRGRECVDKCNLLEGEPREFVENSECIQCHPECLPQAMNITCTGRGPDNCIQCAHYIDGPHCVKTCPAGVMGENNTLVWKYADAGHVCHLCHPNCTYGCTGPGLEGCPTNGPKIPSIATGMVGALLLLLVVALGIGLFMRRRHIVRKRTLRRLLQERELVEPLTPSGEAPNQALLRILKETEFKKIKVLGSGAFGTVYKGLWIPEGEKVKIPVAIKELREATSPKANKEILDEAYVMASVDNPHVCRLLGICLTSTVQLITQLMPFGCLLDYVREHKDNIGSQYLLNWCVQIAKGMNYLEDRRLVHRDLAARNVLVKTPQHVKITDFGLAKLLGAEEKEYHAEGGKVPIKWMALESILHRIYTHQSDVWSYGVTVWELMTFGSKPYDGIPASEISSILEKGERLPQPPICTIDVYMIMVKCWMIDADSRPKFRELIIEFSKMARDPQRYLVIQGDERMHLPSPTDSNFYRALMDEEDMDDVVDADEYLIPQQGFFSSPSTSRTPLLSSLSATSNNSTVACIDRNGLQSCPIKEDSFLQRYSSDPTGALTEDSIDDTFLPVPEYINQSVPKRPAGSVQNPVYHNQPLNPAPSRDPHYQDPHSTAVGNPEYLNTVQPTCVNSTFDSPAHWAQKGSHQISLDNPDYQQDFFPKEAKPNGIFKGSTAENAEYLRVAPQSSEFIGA

fold change (FC) [1]: 0.07
Structure (SMILES): CNC(=O)c1ccccc1Oc1nc(Nc2cc(OC)c(OC)c(OC)c2)ncc1Br

inhibition [2]: 0% | inhibition [3]: 0% | inhibition [4]: 0% | fold change (FC) [5]: 0 | inhibition [6]: 0% | fold change (FC) [7]: 0
Structure (SMILES): O=C(N[C@@H](C1CC1)C(F)(F)F)c1cc(-c2cnn3cc(-c4ccc(F)cc4)cnc23)cs1

inhibition [8]: 0% | fold change (FC) [9]: 0 | inhibition [10]: 11% | fold change (FC) [11]: 0.41 | fold change (FC) [12]: 0 | inhibition [13]: 5% | fold change (FC) [14]: 0.14
Structure (SMILES): CC(C)[C@H](NC(=O)c1cc(-c2cnn3cc(-c4ccc(OCCN5CCCCC5)cc4)cnc23)cs1)C(F)(F)F
